Bioassay records as filed in PubChem BioAssay.
Sampled rows, rich in hits. Any-hit rate of the full collection: about 1.2%.
PP1 counter – PP1-alpha (human) inhibition in PP5 counter-screen; P62136; purified PP1alpha, OMFP fluorescence; inhibition, % at 6.7 µM; 320,000 tested, 0.9% active;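 active = inhibition above the mean inhibition of all tested compounds plus 3 SD, computed separately for each screening campaign, cut at about 15% in these data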
PP5 inh – PP5 (human) phosphatase inhibition; 320,000 tested, 0.18% active; purified PP5c, OMFP substrate fluorescence; P53041; inhibition, % at 6.7 µM; AID 1987;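 active = inhibition above the campaign's mean inhibition across all tested compounds plus 3 SD, cut at about 9.5% in these data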;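 note: 0% = DMSO only and 100% = 100 µM cantharidin control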
Target sequence (P53041 whole entry, looked up): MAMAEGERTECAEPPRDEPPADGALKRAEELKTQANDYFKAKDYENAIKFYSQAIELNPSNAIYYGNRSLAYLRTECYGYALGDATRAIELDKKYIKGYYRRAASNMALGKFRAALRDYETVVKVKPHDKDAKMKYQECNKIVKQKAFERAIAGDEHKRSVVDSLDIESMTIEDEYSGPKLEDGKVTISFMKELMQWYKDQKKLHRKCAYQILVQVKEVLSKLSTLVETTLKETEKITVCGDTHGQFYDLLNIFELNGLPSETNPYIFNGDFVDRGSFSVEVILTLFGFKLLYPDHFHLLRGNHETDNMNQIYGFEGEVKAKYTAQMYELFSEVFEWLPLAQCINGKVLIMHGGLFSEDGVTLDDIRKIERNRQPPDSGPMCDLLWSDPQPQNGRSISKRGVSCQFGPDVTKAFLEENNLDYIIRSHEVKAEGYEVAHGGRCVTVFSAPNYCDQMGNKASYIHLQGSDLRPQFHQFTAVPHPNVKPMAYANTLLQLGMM
procasp3 activ – activates human procaspase-3 | P42574 | recombinant procaspase-3 D3A, Ac-DEVD-pNA absorbance 405 nm | activation, % at 8.5 µM | 330,000 tested, 0.11% active | AID 463141;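 active = activation above the mean of all tested compounds plus 3 SD, cut at about 21% in these data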;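 note: 0% = DMSO alone and 100% = DMSO wells spiked with extra 5 µM PC-3 D3A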
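Test system: Procaspase-3 D3A mutant; medium: Zinc-free HEPES/NaCl buffer with 0.01% Triton X-100 at pH 7.4; reagent: DEVD-pNA substrate; doses: one concentration, 8.5 µM nominal, 0.8% DMSO; times: 1 h preincubation plus 2 h reaction at 25 °C; signal: Epi-absorbance at 405 nm of released p-nitroaniline, 0 and 120 min; replicates: singlicate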
procasp7 counter – counter-screen: procaspase-7 (human) activation; P55210; recombinant procaspase-7, Ac-DEVD-pNA absorbance 405 nm; D23A/D198A/D206A triple mutant, cannot self-cleave; scale: DMSO 0, 5 µM enzyme 100; activation, % at 8.5 µM; 330,000 tested, 0.093% active;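 active = percent activation above the screen-wide mean plus 3 SD, cut at about 25% in these data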
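Replicates: singlicate. Assay system: Procaspase-7 triple mutant (PC-7 D3A). Signal: 405 nm absorbance of p-nitroaniline. Times: 1 h preincubation, 2 h reaction. Buffer or medium: Zinc-free HEPES pH 7.4 with 300 mM NaCl, 0.01% Triton X-100. Also added: DEVD-pNA substrate. Benchmarks: DMSO wells as 0%, DMSO with 5 µM added PC-7 as 100%.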
PP1 inh confirm – human PP1 phosphatase inhibition, confirmation | shares compounds with PP1 counter | 1,900 tested, 52% active | inhibition, % at 6.7 µM | purified PP1alpha, OMFP substrate fluorescence;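 active = mean PP1 inhibition above a set limit taken from the earlier primary screen, cut at about 15% in these data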
PP5 counter – PP5 phosphatase inhibition, counter-screen for PP1 inhibitors. 1,900 tested, 4% active. AID 2360. shares compounds with PP1 counter. inhibition, % at 6.7 µM. purified PP5c, OMFP fluorescence;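 active = mean PP5 inhibition over triplicate wells above about 9.5% taken from the earlier PP1 screen, limit read from the data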
The depositor's hits bear a star.

For O=C(C[n+]1cc(-c2ccc(Cl)cc2)n2c1CCC2)Nc1nc(-c2ccc(F)cc2)cs1 the results were PP1 counter 21*, PP5 inh 4, procasp3 activ -3, procasp7 counter -2, PP1 inh confirm -8 and PP5 counter 1.
Cc1cc(N)ccc1N1CCCC1 was read as PP1 counter 21*, PP5 inh 4, procasp3 activ -4, procasp7 counter -15, PP1 inh confirm -11 and PP5 counter -2.
CCCOc1ccc(NC(=O)c2c(-c3ccccc3)noc2C)cc1 was read as PP1 counter -5, PP5 inh 1, procasp3 activ -3 and procasp7 counter 4.
For Cc1ccc(C)c(N2CCN(C(=O)CCc3nc(-c4cccc(Cl)c4)no3)CC2)c1 the results were procasp3 activ 3 and procasp7 counter 4.
COC(=O)c1cc2occc2n1Cc1nc(-c2ccc(Cl)cc2)oc1C was read as PP1 counter -8, PP5 inh 0, procasp3 activ 1 and procasp7 counter -2.
Clc1ccc(C2=Nn3c(nnc3-c3cc(-c4ccccc4)n[nH]3)SC2)cc1 was read as PP1 counter 23*, PP5 inh 2, procasp3 activ -1, procasp7 counter -2, PP1 inh confirm 16* and PP5 counter -1.
`O=[N+]([O-])c1cccc2c(N3CCCC3)ccnc12` gave PP1 counter -3, PP5 inh -2, procasp3 activ 4 and procasp7 counter -3.
For CCc1cccc2c(/C=N/NC(=O)c3cccc(S(=O)(=O)Nc4ccccc4Cl)c3)c[nH]c12 the results were PP1 counter 2, PP5 inh 3, procasp3 activ 3 and procasp7 counter -2.
O=C(CSc1nc2ccccc2c2nc3ccccc3n12)NCc1ccco1 was read as PP1 counter 31*, PP5 inh 1, procasp3 activ -10, procasp7 counter -14, PP1 inh confirm 20* and PP5 counter 0.
Screening COc1cccc(/C=N/NC(=S)Nc2cccc(S(=O)(=O)N(C)C)c2)c1 returned PP1 counter -1, PP5 inh 6, procasp3 activ -17 and procasp7 counter -23.
`CCCCCCSc1cc(-c2nc3cnccn3c2NCc2ccccc2)ccc1OC` gave PP1 counter 18*, PP5 inh -3, procasp3 activ -9, procasp7 counter -22, PP1 inh confirm 8 and PP5 counter 0.
`O=C(CCS(=O)(=O)c1ccc(Cl)cc1)NC1CCCC1` gave procasp3 activ 1 and procasp7 counter 6.
O=C(Nc1ncn[nH]1)c1cc(S(=O)(=O)Nc2ccc(Cl)cc2)ccc1Cl was read as PP1 counter 3, PP5 inh 2, procasp3 activ -5 and procasp7 counter 4.
Screening c1ccc(C2=Nn3c(nnc3-c3cc(-c4ccccc4)n[nH]3)SC2)cc1 returned PP1 counter 13, PP5 inh 4, procasp3 activ -2 and procasp7 counter -11.
`O=C(COc1ccccc1)Nc1nnc(-c2ccc(F)cc2)o1` gave PP1 counter 11, PP5 inh 1, procasp3 activ -1 and procasp7 counter -4.
Screening Cc1occc1-c1nnc(SCC(=O)Nc2nccs2)n1Cc1ccco1 returned PP1 counter 30*, PP5 inh -1, procasp3 activ 2, procasp7 counter 9, PP1 inh confirm -6 and PP5 counter -4.
For O=C(/C=C/c1cn(-c2ccccc2)nc1-c1cccnc1)c1ccco1 the results were PP1 counter 18*, PP5 inh 0, procasp3 activ -8, procasp7 counter -6, PP1 inh confirm -3 and PP5 counter -1.
Screening Cc1ccc2nc3c(nc2c1)-c1ccccc1C3=O returned PP1 counter -4, PP5 inh -2, procasp3 activ 0 and procasp7 counter 0.
`Cc1c(C(=O)N2CCOCC2)c(S(=O)(=O)Nc2ccccc2F)c(C)n1C` gave PP1 counter 3, PP5 inh 3, procasp3 activ 8 and procasp7 counter 2.
CCOC(=O)c1c(-c2ccc(-c3ccccc3)cc2)csc1NC(=O)C1C2CCC(O2)C1C(=O)O (stereo unspecified) was read as PP1 counter 22*, PP5 inh 11*, procasp3 activ -2, procasp7 counter -14, PP1 inh confirm 15 and PP5 counter 3.
`Cc1cc(NC(=O)COc2ccc3ccccc3c2Br)no1` gave procasp3 activ -2 and procasp7 counter 0.
Screening NC(=O)CC(NC(=O)Cc1ccc(Cl)cc1)c1ccc(N2CCC(Cc3ccccc3)CC2)c([N+](=O)[O-])c1 (stereo unspecified) returned PP1 counter 22*, PP5 inh 0, procasp3 activ -8, procasp7 counter -5, PP1 inh confirm 3 and PP5 counter 0.
For CCOc1ccccc1NC(=O)COc1coc(CN2CCCc3ccccc32)cc1=O the results were PP1 counter 1, PP5 inh 3, procasp3 activ -4 and procasp7 counter 1.
CCCCNc1c(-c2ccc(OC)c(SC3CCCCC3)c2)nc2cc(C)ccn12 was read as PP1 counter 12, PP5 inh 6, procasp3 activ 1 and procasp7 counter 8.
For N#Cc1c(SCC(=O)Nc2nncs2)sc2c(O)cc(=O)[nH]c12 the results were PP1 counter 42*, PP5 inh -2, procasp3 activ -20, procasp7 counter -17, PP1 inh confirm 10 and PP5 counter 6.
`CC(C)(CS(=O)(=O)[O-])NC(=O)CC[N+](C)(C)CCO` gave PP1 counter 70*, PP5 inh 4, procasp3 activ 2, procasp7 counter -8, PP1 inh confirm 56* and PP5 counter -4.
For CCCOc1ccc(C2C(C(=O)c3cc4ccccc4o3)=C(O)C(=O)N2c2cc(C)on2)cc1 (stereo unspecified) the results were PP1 counter 27*, PP5 inh 1, procasp3 activ -11, procasp7 counter 11, PP1 inh confirm 34* and PP5 counter 2.
`Cc1ccc(NC2c3ncccc3C(=O)N2Cc2cccs2)cc1` (stereo unspecified) gave PP1 counter 23*, PP5 inh 5, procasp3 activ -17, procasp7 counter -19, PP1 inh confirm 20* and PP5 counter -2.
